Test results reported in ChEMBL document CHEMBL5724801, “EUbOPEN Chemogenomics Library - Multiplex” (2024).
Values joined by “and” are separate entries in the source; they are usually repeats but may differ in a detail not shown here. Equal entries are not always repeated.

How the values were obtained:
U2OS = test: Multiplex assay against U2OS; assay type: toxicity, cell-based; settings: human
Method in brief: (§1)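 With compound added, live cells were imaged on a CQ1 microscope at 37°C and 5% CO2; staining with Hoechst33342, BioTracker Green Microtubule Cytoskeleton Dye, MitoTracker Red and Annexin V Alexa Fluor 680 had been done at seeding. The CellPathfinder machine-learning gating scheme split cells into Hoechst high-intensity objects or normal cells, normal cells into healthy, pyknosed or fragmented nuclei, and pyknosed cells into mitotic or apoptotic. The tubulin, mitochondrial-mass and membrane-permeability phenotypes are per cents of healthy-nucleus cells.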

HEK-293T = test: Multiplex assay against HEK293T; assay type: toxicity, cell-based; settings: human; method in brief: as §1
[1] = 12 h, 1 µM, compound concentration 1 uM
[2] = 12 h, 10 µM, compound concentration 10 uM
[3] = 24 h, 1 µM, compound concentration 1 uM
[4] = 24 h, 10 µM, compound concentration 10 uM
[5] = 48 h, 1 µM, compound concentration 1 uM
[6] = 48 h, 10 µM, compound concentration 10 uM

For Nc1nc(CC(=O)Nc2ccc(CCNC[C@H](O)c3ccccc3)cc2)cs1 [MIRABEGRON], the “Population Apoptotic (%)” value (U2OS; [1]) was 86% and 100%, the “Population Fragmented Nuclei (%)” value (U2OS; [1]) was 24% and 13% and the “Population Healthy Nuclei (%)” value (U2OS; [1]) was 62% and 74%. For the same molecule, the “Population Hoechst High Intensity Objects (%)” value (U2OS; [1]) was 1% and 0%, the “Population Membrane Permeable-Phenotype (%)” value (U2OS; [1]) was 6% and 5% and the “Population Mitochondria Different-Phenotype (%)” value (U2OS; [1]) was 3% and 2%. For the same molecule, the “Population Mitotic Cells (%)” value (U2OS; [1]) was 13% and 0%, the “Population Normal (%)” value (U2OS; [1]) was 98% and 99% and the “Population Pyknosed Nuclei (%)” value (U2OS; [1]) was 12%. For the same molecule, the “Population Tubulin-Different-Phenotype (%)” value (U2OS; [1]) was 4% and 5%, the “Total Cell Count” value (U2OS; [1]) was 240 and 107 and the “Population Apoptotic (%)” value (U2OS; [2]) was 86% and 66%. For the same molecule, the “Population Fragmented Nuclei (%)” value (U2OS; [2]) was 18% and 21%, the “Population Healthy Nuclei (%)” value (U2OS; [2]) was 70% and 71% and the “Population Hoechst High Intensity Objects (%)” value (U2OS; [2]) was 1% and 0%. For the same molecule, the “Population Membrane Permeable-Phenotype (%)” value (U2OS; [2]) was 6% and 7%, the “Population Mitochondria Different-Phenotype (%)” value (U2OS; [2]) was 2% and 3% and the “Population Mitotic Cells (%)” value (U2OS; [2]) was 13% and 33%. For the same molecule, the “Population Normal (%)” value (U2OS; [2]) was 98% and 99%, the “Population Pyknosed Nuclei (%)” value (U2OS; [2]) was 11% and 6% and the “Population Tubulin-Different-Phenotype (%)” value (U2OS; [2]) was 4% and 1%. For the same molecule, the “Total Cell Count” value (U2OS; [2]) was 319 and 136, the “Population Apoptotic (%)” value (U2OS; [3]) was 82% and 58% and the “Population Fragmented Nuclei (%)” value (U2OS; [3]) was 21% and 11%. The “Population Healthy Nuclei (%)” value (U2OS; [3]) was 70% and 79%, the “Population Hoechst High Intensity Objects (%)” value (U2OS; [3]) was 2% and 0% and the “Population Membrane Permeable-Phenotype (%)” value (U2OS; [3]) was 4% and 9%. The “Population Mitochondria Different-Phenotype (%)” value (U2OS; [3]) was 2% and 3%, the “Population Mitotic Cells (%)” value (U2OS; [3]) was 17% and 41% and the “Population Normal (%)” value (U2OS; [3]) was 97% and 99%. The “Population Pyknosed Nuclei (%)” value (U2OS; [3]) was 8% and 9%, the “Population Tubulin-Different-Phenotype (%)” value (U2OS; [3]) was 3% and 7% and the “Total Cell Count” value (U2OS; [3]) was 289 and 125. For the same molecule, the “Population Apoptotic (%)” value (U2OS; [4]) was 86% and 76%, the “Population Fragmented Nuclei (%)” value (U2OS; [4]) was 17% and 20% and the “Population Healthy Nuclei (%)” value (U2OS; [4]) was 75% and 71%. For the same molecule, the “Population Hoechst High Intensity Objects (%)” value (U2OS; [4]) was 1%, the “Population Membrane Permeable-Phenotype (%)” value (U2OS; [4]) was 5% and 9% and the “Population Mitochondria Different-Phenotype (%)” value (U2OS; [4]) was 3% and 5%. The “Population Mitotic Cells (%)” value (U2OS; [4]) was 13% and 23%, the “Population Normal (%)” value (U2OS; [4]) was 98% and the “Population Pyknosed Nuclei (%)” value (U2OS; [4]) was 7%. The “Population Tubulin-Different-Phenotype (%)” value (U2OS; [4]) was 3% and 4%, the “Total Cell Count” value (U2OS; [4]) was 405 and 167 and the “Population Apoptotic (%)” value (U2OS; [5]) was 84% and 78%. The “Population Fragmented Nuclei (%)” value (U2OS; [5]) was 17% and 12%, the “Population Healthy Nuclei (%)” value (U2OS; [5]) was 72% and 74% and the “Population Hoechst High Intensity Objects (%)” value (U2OS; [5]) was 2%. For the same molecule, the “Population Membrane Permeable-Phenotype (%)” value (U2OS; [5]) was 4% and 8%, the “Population Mitochondria Different-Phenotype (%)” value (U2OS; [5]) was 3% and the “Population Mitotic Cells (%)” value (U2OS; [5]) was 15% and 21%. For the same molecule, the “Population Normal (%)” value (U2OS; [5]) was 97%, the “Population Pyknosed Nuclei (%)” value (U2OS; [5]) was 9% and 13% and the “Population Tubulin-Different-Phenotype (%)” value (U2OS; [5]) was 3% and 7%. For the same molecule, the “Total Cell Count” value (U2OS; [5]) was 394 and 179, the “Population Apoptotic (%)” value (U2OS; [6]) was 87% and 70% and the “Population Fragmented Nuclei (%)” value (U2OS; [6]) was 14%. The “Population Healthy Nuclei (%)” value (U2OS; [6]) was 74% and 78%, the “Population Hoechst High Intensity Objects (%)” value (U2OS; [6]) was 2% and the “Population Membrane Permeable-Phenotype (%)” value (U2OS; [6]) was 5% and 3%. The “Population Mitochondria Different-Phenotype (%)” value (U2OS; [6]) was 2% and 3%, the “Population Mitotic Cells (%)” value (U2OS; [6]) was 12% and 29% and the “Population Normal (%)” value (U2OS; [6]) was 97%. For the same molecule, the “Population Pyknosed Nuclei (%)” value (U2OS; [6]) was 10% and 7%, the “Population Tubulin-Different-Phenotype (%)” value (U2OS; [6]) was 2% and 1% and the “Total Cell Count” value (U2OS; [6]) was 534 and 232. The “Population Apoptotic (%)” value (HEK-293T; [1]) was 22% and 55%, the “Population Fragmented Nuclei (%)” value (HEK-293T; [1]) was 5% and 8% and the “Population Healthy Nuclei (%)” value (HEK-293T; [1]) was 84% and 80%. For the same molecule, the “Population Hoechst High Intensity Objects (%)” value (HEK-293T; [1]) was 5%, the “Population Membrane Permeable-Phenotype (%)” value (HEK-293T; [1]) was 0% and the “Population Mitochondria Different-Phenotype (%)” value (HEK-293T; [1]) was 45% and 56%. For the same molecule, the “Population Mitotic Cells (%)” value (HEK-293T; [1]) was 77% and 44%, the “Population Normal (%)” value (HEK-293T; [1]) was 94% and the “Population Pyknosed Nuclei (%)” value (HEK-293T; [1]) was 10% and 11%. For the same molecule, the “Population Tubulin-Different-Phenotype (%)” value (HEK-293T; [1]) was 19%, the “Total Cell Count” value (HEK-293T; [1]) was 455 and 332 and the “Population Apoptotic (%)” value (HEK-293T; [2]) was 32% and 44%. For the same molecule, the “Population Fragmented Nuclei (%)” value (HEK-293T; [2]) was 5% and 11%, the “Population Healthy Nuclei (%)” value (HEK-293T; [2]) was 77% and 74% and the “Population Hoechst High Intensity Objects (%)” value (HEK-293T; [2]) was 7% and 8%. For the same molecule, the “Population Membrane Permeable-Phenotype (%)” value (HEK-293T; [2]) was 0%, the “Population Mitochondria Different-Phenotype (%)” value (HEK-293T; [2]) was 51% and 64% and the “Population Mitotic Cells (%)” value (HEK-293T; [2]) was 67% and 56%. The “Population Normal (%)” value (HEK-293T; [2]) was 92% and 91%, the “Population Pyknosed Nuclei (%)” value (HEK-293T; [2]) was 17% and 14% and the “Population Tubulin-Different-Phenotype (%)” value (HEK-293T; [2]) was 41% and 29%. The “Total Cell Count” value (HEK-293T; [2]) was 423 and 388, the “Population Apoptotic (%)” value (HEK-293T; [3]) was 28% and 27% and the “Population Fragmented Nuclei (%)” value (HEK-293T; [3]) was 10% and 8%. The “Population Healthy Nuclei (%)” value (HEK-293T; [3]) was 80% and 83%, the “Population Hoechst High Intensity Objects (%)” value (HEK-293T; [3]) was 2% and 3% and the “Population Membrane Permeable-Phenotype (%)” value (HEK-293T; [3]) was 0%. For the same molecule, the “Population Mitochondria Different-Phenotype (%)” value (HEK-293T; [3]) was 30% and 41%, the “Population Mitotic Cells (%)” value (HEK-293T; [3]) was 71% and 72% and the “Population Normal (%)” value (HEK-293T; [3]) was 97% and 96%. For the same molecule, the “Population Pyknosed Nuclei (%)” value (HEK-293T; [3]) was 9% and 7%, the “Population Tubulin-Different-Phenotype (%)” value (HEK-293T; [3]) was 14% and 13% and the “Total Cell Count” value (HEK-293T; [3]) was 635 and 390.
